Measurements of several laboratories.
Protocols differ between the studies behind these lines.
Target: Serine/threonine-protein kinase Chk1 (CHEK1, Homo sapiens, UniProt O14757)
One construct used (O14757 1-476): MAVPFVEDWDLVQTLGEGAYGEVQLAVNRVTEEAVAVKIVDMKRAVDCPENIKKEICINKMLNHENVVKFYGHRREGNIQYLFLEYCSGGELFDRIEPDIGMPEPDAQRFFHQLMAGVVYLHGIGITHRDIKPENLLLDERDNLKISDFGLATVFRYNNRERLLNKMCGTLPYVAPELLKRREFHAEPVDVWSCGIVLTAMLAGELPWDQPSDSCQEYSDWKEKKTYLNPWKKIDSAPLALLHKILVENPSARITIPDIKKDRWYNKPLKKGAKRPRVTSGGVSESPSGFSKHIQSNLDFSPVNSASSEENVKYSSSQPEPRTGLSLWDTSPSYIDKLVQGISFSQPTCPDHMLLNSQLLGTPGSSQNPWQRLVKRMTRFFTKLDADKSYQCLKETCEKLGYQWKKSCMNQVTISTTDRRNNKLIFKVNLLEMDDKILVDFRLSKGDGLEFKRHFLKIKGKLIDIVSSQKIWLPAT

| SMILES | assay | system | conditions | quantity | value |
| --- | --- | --- | --- | --- | --- |
| Cc1sc(C(=O)NC2COC2)cc1-n1cc(NC(=O)Nc2c(F)cccc2Cl)cn1 | enzyme activity, inhibitor | – | 10 µM | remaining activity | 118% |
| C[S+]([O-])c1ccc(-c2nc(-c3ccncc3)c(-c3ccc(F)cc3)[nH]2)cc1 (stereo not drawn) | cell-free assay | – | 0.5 µM | remaining signal | 97.3% |
| CO[C@@H](C)c1c(Nc2ccc([C@@H](N(C)C(=O)C3CCS(=O)(=O)CC3)C(F)(F)F)cc2)cnc2cc(Cl)nn12 | cell-free assay, competition with immobilised ligand | – | 1 µM | remaining binding | 95% |
| CC(C)(C)c1nc2c(s1)c1nc(N)ncc1c1ccc(NS(=O)(=O)c3c(F)cccc3F)c(F)c12 | enzyme activity, inhibitor, radiometric | – | 1 µM | remaining activity | 94% |
| Cn1c(=O)n(-c2ccc(C(C)(C)C#N)cc2)c2c3cc(-c4cnc5ccccc5c4)ccc3ncc21 | enzyme activity, inhibitor | – | 10 µM | remaining activity | 146% |
| COc1cc(Nc2cnc(C#N)c(O[C@H](C)CN(C)C)n2)ncc1-c1cnn(C)c1 | enzyme activity, inhibitor, radiometric | – | 10 µM | remaining activity | 6% |
| CCN1CCN(Cc2ccc(NC(=O)c3ccc(C)c(/C=C/c4cnc5[nH]ccc5c4OC)c3)cc2C(F)(F)F)CC1 | target engagement in cells, inhibitor, chemoproteomics | A-375 | 5 µM | inhibition | -51.1% |
| Nc1ncnc2occ(-c3ccc(NC(=O)Nc4cc(C(F)(F)F)ccc4F)cc3)c12 | cell-free assay, inhibitor | – | 20 µM | remaining signal | 100% |
| CCS(=O)(=O)c1cc2cc(C[C@](O)(CC(C)(C)c3ccc(F)cc3C(N)=O)C(F)(F)F)[nH]c2cn1 | cell-free assay, competition with immobilised ligand | – | 1 µM | remaining binding | 97% |
| Cc1ccc(NC(=O)c2ccc(C)c(C(F)(F)F)c2)cc1C#Cc1nn(C2CCC(O)CC2)c2ncnc(N)c12 (stereo not drawn) | cell-free assay | – | 10 µM | remaining signal | 114% |
| CNC(=O)Nc1ccc2c(c1)[C@@]1(CC2)OC(=O)N(CC(=O)N(Cc2ccc(F)cc2)[C@@H](C)C(F)(F)F)C1=O | cell-free assay, competition with immobilised ligand | – | 1 µM | remaining binding | 100% |
| CC(C)(C)C(=O)c1sc(NC2CCCCC2)nc1N | enzyme activity, inhibitor | – | 10 µM | remaining activity | 80% |
| C#Cc1cccc(Nc2ncnc3cc(OCCOC)c(OCCOC)cc23)c1 | cell-free assay | – | 0.5 µM | remaining signal | 95.1% |
| O=C(NS(=O)(=O)c1ccc(NCC2CCOCC2)c([N+](=O)[O-])c1)c1ccc(N2CCN(Cc3ccc(C(F)(F)F)cc3-c3ccc(Cl)cc3)CC2)cc1Oc1cnc2[nH]ccc2c1 | cell-free assay, competition with immobilised ligand | – | 1 µM | remaining binding | 100% |
| COc1cc2c(Nc3ccc(Br)cc3F)ncnc2cc1OCC1CCN(C)CC1 | cell-free assay | – | 0.5 µM | remaining signal | 94.4% |
| Nc1cnc(N2CCc3cc(S(=O)(=O)Nc4c(F)cc(Cl)cc4F)cc(N4CCCC4=O)c32)nc1 | cell-free assay, competition with immobilised ligand | – | 1 µM | remaining binding | 95% |
| Cc1ccc(C(=O)Nc2ccc(CN3CCN(C)CC3)c(C(F)(F)F)c2)cc1C#Cc1cnc2cccnn12 | enzyme activity, inhibitor | – | 23.5 nM | remaining activity | 96% |
| Cc1ccc(NC(=O)c2ccc(CN3CCN(C)CC3)cc2)cc1Nc1nc(-c2cccnc2)cs1 | cell-free assay | – | 0.5 µM | remaining signal | 110% |
| Cc1nccc(COC(=O)N2C[C@@H]3[C@@H](CNC(=O)c4ccc5[nH]nnc5c4)[C@@H]3C2)n1 | cell-free assay, competition with immobilised ligand | – | 1 µM | remaining binding | 100% |
| CN(C)C1CCN(CC#Cc2nn(C3CCCC3)c3nc(NCc4ccccc4)ncc23)C1 (stereo not drawn) | enzyme activity, inhibitor, FRET | – | 0.1 µM | inhibition | 2% |
| Oc1cccc(-c2nc(N3CCOCC3)c3oc4ncccc4c3n2)c1 | enzyme activity, inhibitor | – | 10 µM | remaining activity | 115% |
| O=C(Nc1cnn(-c2csc(C(=O)NC3COC3)c2)c1)Nc1ccccc1Cl | enzyme activity, inhibitor | – | 5 µM | remaining activity | 98.7% |
| CS(=O)(=O)NCC[C@H](NC(=O)c1cncc2c1cnn2-c1ccc(F)cc1)c1ccnc(S(C)(=O)=O)c1 | cell-free assay, competition with immobilised ligand | – | 1 µM | remaining binding | 97% |
| CCN(CC)CCNC(=O)c1c(C)[nH]c(/C=C2\C(=O)Nc3ccc(F)cc32)c1C | cell-free assay | – | 0.5 µM | remaining signal | 29.2% |
